# Results as given in ChEMBL document CHEMBL1138738, “Synthesis, in vitro pharmacology, structure-activity relationships, and pharmacokinetics of 3-alkoxy-2-amino-6-fluorobicyclo[3.1.0]hexane-2,6-dicarboxylic acid derivatives as potent and selective group II metabotropic glutamate receptor antagonists” (J Med Chem, 2004).
# Experiments:
# [1] = biological target: T1, Metabotropic glutamate receptor 2 (Rattus norvegicus, UniProt P31421); experiment: Binding affinity towards metabotropic glutamate receptor 2 of rat expressed in CHO cells was determined by using [3H]MGS-0008; type: cell-based
# T1 sequence (P31421 whole entry): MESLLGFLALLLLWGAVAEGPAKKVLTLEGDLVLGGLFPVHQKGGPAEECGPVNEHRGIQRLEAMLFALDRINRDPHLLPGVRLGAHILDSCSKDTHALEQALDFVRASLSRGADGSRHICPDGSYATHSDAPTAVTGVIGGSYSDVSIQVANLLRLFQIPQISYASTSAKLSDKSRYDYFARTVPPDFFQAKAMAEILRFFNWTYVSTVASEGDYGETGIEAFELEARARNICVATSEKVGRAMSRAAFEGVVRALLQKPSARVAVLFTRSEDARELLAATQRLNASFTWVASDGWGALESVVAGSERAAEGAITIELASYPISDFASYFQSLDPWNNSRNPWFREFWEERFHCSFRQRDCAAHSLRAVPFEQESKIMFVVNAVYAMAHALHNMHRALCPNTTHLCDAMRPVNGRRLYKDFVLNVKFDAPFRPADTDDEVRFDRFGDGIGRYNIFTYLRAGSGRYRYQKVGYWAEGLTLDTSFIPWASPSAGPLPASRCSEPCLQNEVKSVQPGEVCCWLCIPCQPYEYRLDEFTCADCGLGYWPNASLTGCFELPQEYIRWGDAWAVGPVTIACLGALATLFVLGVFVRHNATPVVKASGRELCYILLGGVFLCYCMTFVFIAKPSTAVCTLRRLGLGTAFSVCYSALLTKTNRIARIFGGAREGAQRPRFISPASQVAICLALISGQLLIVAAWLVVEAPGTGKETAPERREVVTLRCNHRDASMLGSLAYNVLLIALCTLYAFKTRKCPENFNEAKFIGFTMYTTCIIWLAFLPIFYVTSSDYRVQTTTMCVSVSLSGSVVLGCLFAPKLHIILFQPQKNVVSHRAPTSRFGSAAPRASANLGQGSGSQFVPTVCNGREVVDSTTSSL
# [2] = Concentration of compound in brain of rat after 3h of oral dose 10 mg/kg; type: ADME, organism-based; design: dose 10 mg/kg, route oral
# In short: (§1)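 Rats given a single peroral dose of 10 mg/kg. Plasma and cerebrum were sampled at 1, 3, 6 and 24 h. Concentrations were measured by LC/ESI-MS/MS using an internal standard. Detection limits were 1 ng/mL in plasma and 1.5 ng/g in brain. Tmax, Cmax, terminal half-life (lambda z) and predicted AUCinf were derived from the mean time-course levels.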
# [3] = Half-life in rat upon oral dose of 30 mg/kg; type: ADME, organism-based; design: dose 30 mg/kg, route oral; settings: in vivo
# In short: (§2)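 Fasted rats were dosed orally at 3, 10 or 30 mg/kg. Plasma concentration-time profiles were measured by LC/ESI-MS/MS. Cmax, Tmax, elimination half-life and AUCinf were derived per dose group and reported as mean ± deviation.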
# [4] = Concentration of compound in plasma of rat after 1 hr of oral dose 10 mg/kg; type: ADME, organism-based; design: dose 10 mg/kg, route oral; in short: as §1
# [5] = Maximum time required to achieve peak plasma concentration upon oral dose of 10 mg/kg to rats; type: ADME, organism-based; design: dose 10 mg/kg, route oral; settings: rat; in short: as §2
# [6] = Maximum time required to achieve peak plasma concentration in rat plasma upon oral dose of 10 mg/kg; type: ADME, organism-based; design: dose 10 mg/kg, route oral; in short: as §1
# [7] = Concentration of compound in plasma of rat after 3h of oral dose 10 mg/kg; type: ADME, organism-based; design: dose 10 mg/kg, route oral; in short: as §1
# [8] = Concentration of compound in plasma of rat after 24 hr of oral dose 10 mg/kg; type: ADME, organism-based; design: dose 10 mg/kg, route oral; in short: as §1
# [9] = Maximum time required to achieve peak plasma concentration upon oral dose of 30 mg/kg to rats; type: ADME, organism-based; design: dose 30 mg/kg, route oral; settings: rat; in short: as §2
# [10] = Half-life in rat brain upon oral dose of 10 mg/kg; type: ADME, organism-based; design: dose 10 mg/kg, route oral; in short: as §1
# [11] = Concentration of compound in brain of rat after 24 hr of oral dose 10 mg/kg; type: ADME, organism-based; design: dose 10 mg/kg, route oral; in short: as §1
# [12] = Maximum time required to achieve peak plasma concentration upon oral dose of 3 mg/kg to rats; type: ADME, organism-based; design: dose 3 mg/kg, route oral; settings: rat; in short: as §2
# [13] = biological target: Metabotropic glutamate receptor 3 (Rattus norvegicus, UniProt P31422); experiment: Binding affinity towards metabotropic glutamate receptor 3 of rat expressed in CHO cells was determined by using [3H]MGS-0008; type: cell-based
# Chain of Metabotropic glutamate receptor 3 (P31422 whole entry): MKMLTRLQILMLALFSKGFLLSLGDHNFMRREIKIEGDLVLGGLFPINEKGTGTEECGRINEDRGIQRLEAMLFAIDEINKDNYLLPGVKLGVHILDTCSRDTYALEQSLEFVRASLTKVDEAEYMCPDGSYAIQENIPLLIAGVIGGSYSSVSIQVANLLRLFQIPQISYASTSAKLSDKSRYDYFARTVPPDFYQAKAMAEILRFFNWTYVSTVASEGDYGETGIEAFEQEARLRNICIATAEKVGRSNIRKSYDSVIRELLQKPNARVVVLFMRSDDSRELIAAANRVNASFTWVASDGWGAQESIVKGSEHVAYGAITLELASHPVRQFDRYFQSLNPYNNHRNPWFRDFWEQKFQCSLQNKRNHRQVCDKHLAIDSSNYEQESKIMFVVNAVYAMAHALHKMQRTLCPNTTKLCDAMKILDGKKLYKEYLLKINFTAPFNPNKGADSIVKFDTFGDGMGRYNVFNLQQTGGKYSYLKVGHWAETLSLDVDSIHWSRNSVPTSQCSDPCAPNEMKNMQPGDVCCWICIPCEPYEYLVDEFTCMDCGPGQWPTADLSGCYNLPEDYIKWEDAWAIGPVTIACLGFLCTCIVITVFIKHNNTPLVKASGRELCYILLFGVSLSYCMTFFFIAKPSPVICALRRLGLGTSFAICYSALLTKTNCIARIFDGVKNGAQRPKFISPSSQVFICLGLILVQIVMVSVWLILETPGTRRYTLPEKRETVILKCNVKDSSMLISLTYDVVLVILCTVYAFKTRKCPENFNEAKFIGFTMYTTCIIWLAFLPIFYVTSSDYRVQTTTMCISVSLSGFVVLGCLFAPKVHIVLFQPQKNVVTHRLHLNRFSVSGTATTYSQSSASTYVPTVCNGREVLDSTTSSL
# [14] = Maximum time required to achieve peak plasma concentration in rat brain upon oral dose of 10 mg/kg; type: ADME, organism-based; design: dose 10 mg/kg, route oral; in short: as §1
# [15] = Peak plasma concentration in rats upon oral dose of 3 mg/kg; type: ADME, organism-based; design: dose 3 mg/kg, route oral; settings: rat; in short: as §2
# [16] = Concentration of compound in brain of rat after 6 hr of oral dose 10 mg/kg; type: ADME, organism-based; design: dose 10 mg/kg, route oral; in short: as §1
# [17] = Peak plasma concentration in rat brain upon oral dose of 10 mg/kg; type: ADME, organism-based; design: dose 10 mg/kg, route oral; in short: as §1
# [18] = Peak plasma concentration in rats upon oral dose of 30 mg/kg; type: ADME, organism-based; design: dose 30 mg/kg, route oral; settings: rat; in short: as §2
# [19] = Peak plasma concentration in rats upon oral dose of 10 mg/kg; type: ADME, organism-based; design: dose 10 mg/kg, route oral; settings: rat; in short: as §2
# [20] = Half-life in rat upon oral dose of 3 mg/kg; type: ADME, organism-based; design: dose 3 mg/kg, route oral; settings: in vivo; in short: as §2
# [21] = Peak plasma concentration in rat plasma upon oral dose of 10 mg/kg; type: ADME, organism-based; design: dose 10 mg/kg, route oral; in short: as §1
# [22] = Half-life in rat plasma upon oral dose of 10 mg/kg; type: ADME, organism-based; design: dose 10 mg/kg, route oral; in short: as §1
# [23] = Concentration of compound in plasma of rat after 6 hr of oral dose 10 mg/kg; type: ADME, organism-based; design: dose 10 mg/kg, route oral; in short: as §1
# [24] = biological target: T1, Metabotropic glutamate receptor 2; experiment: Concentration required to inhibit metabotropic glutamate receptor 2 activity of rat expressed in CHO cells; type: cell-based
# [25] = Half-life in rat upon oral dose of 10 mg/kg; type: ADME, organism-based; design: dose 10 mg/kg, route oral; settings: in vivo; in short: as §2
# [26] = Concentration of compound in brain of rat after 1 hr of oral dose 10 mg/kg; type: ADME, organism-based; design: dose 10 mg/kg, route oral; in short: as §1
# [27] = biological target: T1, Metabotropic glutamate receptor 2; experiment: Effective concentration for agonistic activity towards metabotropic glutamate receptor 2 of rat expressed in CHO cells; type: functional, cell-based
smiles,measurement,setting,value
CC[C@H](O[C@@H]1C[C@@H]2[C@H]([C@]1(N)C(=O)O)[C@@]2(F)C(=O)O)c1ccc(Cl)c(Cl)c1,Ki,[1],3.12 nM
COc1cccc(CO[C@@H]2C[C@@H]3[C@H]([C@]2(N)C(=O)O)[C@@]3(F)C(=O)O)c1,Ki,[1],5.92 nM
N[C@]1(C(=O)O)[C@H]2[C@@H](C[C@H]1OCc1cccc(Cl)c1Cl)[C@]2(F)C(=O)O,Ki,[1],4.35 nM
N[C@]1(C(=O)O)[C@H]2[C@@H](C[C@H]1OCc1cc(Cl)ccc1Cl)[C@]2(F)C(=O)O,Ki,[1],11.8 nM
N[C@]1(C(=O)O)[C@H]2[C@@H](C[C@H]1OCc1ccc3ccccc3c1)[C@]2(F)C(=O)O,concentration at 3 h,[2],3.64 ng/mL
same,half-life,[3],2.93 h
same,concentration at 1 h,[4],121 ng/mL
same,Tmax,[5],2.7 h
same,Tmax,[6],3 h
same,concentration at 3 h,[7],252 ng/mL
same,concentration at 24 h,[8],2.2 ng/mL
same,Tmax,[9],2.7 h
same,half-life,[10],7.1 h
same,concentration at 24 h,[11],0.25 ng/mL
same,Tmax,[12],4 h
same,Ki,[13],5.43 nM
same,Tmax,[14],6 h
same,Cmax,[15],65.9 ng/mL
same,concentration at 6 h,[16],8.72 ng/mL
same,Cmax,[17],8.72 ng/mL
same,Cmax,[18],965 ng/mL
same,Cmax,[19],374 ng/mL
same,half-life,[20],3.66 h
same,Cmax,[21],252 ng/mL
same,half-life,[22],2.9 h
same,concentration at 6 h,[23],210 ng/mL
same,IC50,[24],22.7 nM
same,half-life,[25],2.74 h
same,concentration at 1 h,[26],1.42 ng/mL
N[C@]1(C(=O)O)[C@H]2[C@@H](C[C@H]1OC(c1ccc(Cl)cc1)c1ccc(Cl)cc1)[C@]2(F)C(=O)O,Ki,[1],3.75 nM
CC[C@@H](O[C@@H]1C[C@@H]2[C@H]([C@]1(N)C(=O)O)[C@@]2(F)C(=O)O)c1ccc(Cl)c(Cl)c1,Ki,[1],1.61 nM
N[C@]1(C(=O)O)[C@H]2[C@@H](C[C@H]1OC(c1ccccc1)c1ccccc1)[C@]2(F)C(=O)O,half-life,[3],3.63 h
same,concentration at 1 h,[4],61.3 ng/mL
same,EC50,[27],> 100000 nM
same,Tmax,[5],1.8 h
same,Tmax,[6],1 h
same,concentration at 3 h,[7],37.6 ng/mL
same,concentration at 24 h,[8],0.2 ng/mL
same,Tmax,[9],1 h
same,half-life,[10],9 h
same,concentration at 24 h,[11],0.51 ng/mL
same,Tmax,[12],0.7 h
same,Ki,[13],3.93 nM
same,Tmax,[14],6 h
same,Cmax,[15],25 ng/mL
same,concentration at 6 h,[16],2.04 ng/mL
same,Cmax,[17],2.04 ng/mL
same,Cmax,[18],312 ng/mL
same,Cmax,[19],85.1 ng/mL
same,half-life,[20],1.62 h
same,Cmax,[21],61.3 ng/mL
same,half-life,[22],2.8 h
same,concentration at 6 h,[23],23.1 ng/mL
same,IC50,[24],24.4 nM
same,Ki,[1],2.58 nM
same,half-life,[25],2.2 h
Cc1cccc(CO[C@@H]2C[C@@H]3[C@H]([C@]2(N)C(=O)O)[C@@]3(F)C(=O)O)c1,Ki,[1],4.53 nM
N[C@]1(C(=O)O)[C@H]2[C@@H](C[C@H]1OCc1cc(Cl)c(Cl)c(Cl)c1)[C@]2(F)C(=O)O,Ki,[1],3.67 nM
N[C@]1(C(=O)O)[C@H]2[C@@H](C[C@H]1OCc1c(Cl)cccc1Cl)[C@]2(F)C(=O)O,Ki,[1],4.3 nM
N[C@@]1(C(=O)O)[C@H](O)C[C@@H]2[C@H]1[C@@]2(F)C(=O)O,EC50,[27],> 100000 nM
same,Ki,[13],67.1 nM
same,Ki,[1],32.9 nM
N[C@]1(C(=O)O)[C@H]2[C@@H](C[C@H]1OCc1cccc(C(F)(F)F)c1)[C@]2(F)C(=O)O,Ki,[1],5.72 nM
N[C@]1(C(=O)O)[C@H]2[C@@H](C[C@H]1OCc1ccc(Cl)c(F)c1)[C@]2(F)C(=O)O,Ki,[1],4.02 nM
N[C@]1(C(=O)O)[C@H]2[C@@H](C[C@H]1OCc1c(F)cccc1F)[C@]2(F)C(=O)O,Ki,[1],7.02 nM
N[C@]1(C(=O)O)[C@H]2[C@@H](C[C@H]1OCc1ccccc1)[C@]2(F)C(=O)O,Ki,[13],15.9 nM
same,IC50,[24],131 nM
same,Ki,[1],7.14 nM
N[C@]1(C(=O)O)[C@H]2[C@@H](C[C@H]1OCc1cccc(Br)c1)[C@]2(F)C(=O)O,Ki,[1],4.71 nM
C[C@H](O[C@@H]1C[C@@H]2[C@H]([C@]1(N)C(=O)O)[C@@]2(F)C(=O)O)c1ccc(Cl)c(Cl)c1,Ki,[1],5.81 nM
N[C@]1(C(=O)O)[C@H]2[C@@H](C[C@H]1OCc1ccc(Cl)cc1)[C@]2(F)C(=O)O,concentration at 3 h,[2],3.66 ng/mL
same,half-life,[3],3.28 h
same,concentration at 1 h,[4],176 ng/mL
same,EC50,[27],> 100000 nM
same,Tmax,[5],2.3 h
same,Tmax,[6],3 h
same,concentration at 3 h,[7],225 ng/mL
same,Tmax,[9],2.7 h
same,Tmax,[12],1.3 h
same,Ki,[13],4.77 nM
same,Tmax,[14],3 h
same,Cmax,[15],76.6 ng/mL
same,concentration at 6 h,[16],3.39 ng/mL
same,Cmax,[17],3.66 ng/mL
same,Cmax,[18],651 ng/mL
same,Cmax,[19],272 ng/mL
same,half-life,[20],1.67 h
same,Cmax,[21],225 ng/mL
same,half-life,[22],2.5 h
same,concentration at 6 h,[23],98.2 ng/mL
same,Ki,[1],3.17 nM
same,half-life,[25],3.75 h
same,concentration at 1 h,[26],2.51 ng/mL
N[C@]1(C(=O)O)[C@@H](OCc2ccc(Cl)c(Cl)c2)C[C@H]2[C@@H]1[C@]2(F)C(=O)O,Ki,[1],> 10000 nM
N[C@@]1(C(=O)O)[C@@H](OCc2ccc(Cl)c(Cl)c2)C[C@@H]2[C@H]1[C@@]2(F)C(=O)O,Ki,[1],17.1 nM
N[C@]1(C(=O)O)[C@H]2[C@@H](C[C@H]1OCc1cccc(Cl)c1)[C@]2(F)C(=O)O,Ki,[1],3.28 nM
CCC[C@H](O[C@@H]1C[C@@H]2[C@H]([C@]1(N)C(=O)O)[C@@]2(F)C(=O)O)c1ccc(Cl)c(Cl)c1,Ki,[1],3.05 nM
N[C@]1(C(=O)O)[C@H]2[C@@H](C[C@H]1OCc1cccc(-c3ccccc3)c1)[C@]2(F)C(=O)O,Ki,[1],9.34 nM
N[C@]1(C(=O)O)[C@H]2[C@@H](C[C@H]1OCc1cccc(C(=O)O)c1)[C@]2(F)C(=O)O,Ki,[1],1.06 nM
N[C@]1(C(=O)O)[C@H]2[C@@H](C[C@H]1OCc1cc(F)ccc1F)[C@]2(F)C(=O)O,Ki,[1],14.4 nM
CO[C@@H]1C[C@@H]2[C@H]([C@]1(N)C(=O)O)[C@@]2(F)C(=O)O,Ki,[13],88.1 nM
same,Ki,[1],39.2 nM
